# Results from different studies.
# Lines come from different studies, so protocols differ.
# Target: Rhodopsin kinase GRK7 (GRK7, Homo sapiens, UniProt Q8WTQ7)
# Residues used in one study (Q8WTQ7 1-553): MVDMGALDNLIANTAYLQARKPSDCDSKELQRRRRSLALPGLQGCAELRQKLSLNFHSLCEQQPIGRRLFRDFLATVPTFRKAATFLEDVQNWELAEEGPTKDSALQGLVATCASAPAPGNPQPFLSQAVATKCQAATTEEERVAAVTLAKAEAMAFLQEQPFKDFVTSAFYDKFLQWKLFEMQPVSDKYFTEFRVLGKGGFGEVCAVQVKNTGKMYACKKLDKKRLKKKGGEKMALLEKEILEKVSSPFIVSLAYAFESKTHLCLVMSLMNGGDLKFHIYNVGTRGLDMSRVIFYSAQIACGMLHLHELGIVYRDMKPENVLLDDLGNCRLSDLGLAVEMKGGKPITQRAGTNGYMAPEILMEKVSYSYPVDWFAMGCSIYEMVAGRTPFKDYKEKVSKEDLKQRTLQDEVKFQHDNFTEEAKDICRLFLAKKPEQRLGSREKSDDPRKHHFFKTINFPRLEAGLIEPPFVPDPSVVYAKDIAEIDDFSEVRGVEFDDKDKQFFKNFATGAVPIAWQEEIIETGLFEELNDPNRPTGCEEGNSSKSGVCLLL
SMILES,observed,mode,technique,tested at,endpoint,value
CC(C)(C)c1cc(C=C(C#N)C#N)cc(Br)c1O,enzyme activity,inhibitor,,0.5 µM,remaining activity,107%
Cn1cc(-c2cc(F)cc(N3CCn4c(cc5c4CCCC5)C3=O)c2CO)cc(Nc2ccc(N3CCN(C4COC4)CC3)cn2)c1=O,enzyme activity,inhibitor,,0.1 µM,inhibition,2%
O=c1[nH]c2ccccc2n1C1CCN(Cc2ccc(-c3[nH]c4cc5ncnc5cc4nc3-c3ccccc3)cc2)CC1,cell-free assay,,,0.5 µM,remaining signal,98.5%
Cn1cc(-c2cccc(N3CCc4c(sc5c4CC(C)(C)C5)C3=O)c2CO)cc(Nc2ccncn2)c1=O,enzyme activity,inhibitor,,1 µM,inhibition,3%
Cn1cncc1[C@@](O)(COc1ccc(C#N)cc1-c1ccc(OC(F)(F)F)cc1)c1ccc(C#N)cc1,cell-free assay,,competition with immobilised ligand,1 µM,remaining binding,81%
COc1ncccc1-c1cnn2ccc(N3CCN(C(=O)OC(C)C)CC3)nc12,binding,,competition with immobilised ligand,1 µM,remaining binding,100%
N#CC1(c2ccccn2)CCN(Cc2cc(C(=O)O)c(=O)n3ccccc23)CC1,cell-free assay,,competition with immobilised ligand,1 µM,remaining binding,77%
Nc1ncc(-c2nc(N3CCOCC3)nc(N3CCOCC3)n2)c(C(F)F)n1,binding,,competition with immobilised ligand,10 µM,remaining binding,67%
